Source: PubChem (Sanford-Burnham Center for Chemical Genomics)
EBI2 antag – EBI2 (human) antagonism; P32249; inhibition, % at 5 µM; AID 651636; 360,000 tested, 0.81% active; EBI2 beta-arrestin recruitment, luminescence, 7a,25-OHC stimulated; in the data active means inhibition above about 38%;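 further: enzyme fragment complementation signal reports receptor beta-arrestin coupling in cells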
Target sequence (P32249 whole entry, looked up, the tested form may be a part): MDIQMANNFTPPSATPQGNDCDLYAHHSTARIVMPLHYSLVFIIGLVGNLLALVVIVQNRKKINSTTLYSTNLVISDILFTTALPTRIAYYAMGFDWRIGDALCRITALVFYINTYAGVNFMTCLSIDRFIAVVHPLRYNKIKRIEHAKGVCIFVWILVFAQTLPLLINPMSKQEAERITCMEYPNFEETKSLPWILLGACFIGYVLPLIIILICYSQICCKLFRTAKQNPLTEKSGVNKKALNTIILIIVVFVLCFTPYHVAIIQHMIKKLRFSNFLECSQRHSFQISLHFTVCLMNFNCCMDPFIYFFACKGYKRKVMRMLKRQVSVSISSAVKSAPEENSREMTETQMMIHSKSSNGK
CXCR6 inh – blocks human CXCR6 beta-arrestin recruitment; O00574; CHO-K1 PathHunter CXCR6 beta-arrestin, luminescence; inhibition, % at 20 µM; 360,000 tested, 0.36% active; in the data active means inhibition above about 34%, passing the limit was not always enough;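 further: antagonist mode with CXCL16 agonist at 10 nM final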
Target sequence (O00574 whole entry, looked up): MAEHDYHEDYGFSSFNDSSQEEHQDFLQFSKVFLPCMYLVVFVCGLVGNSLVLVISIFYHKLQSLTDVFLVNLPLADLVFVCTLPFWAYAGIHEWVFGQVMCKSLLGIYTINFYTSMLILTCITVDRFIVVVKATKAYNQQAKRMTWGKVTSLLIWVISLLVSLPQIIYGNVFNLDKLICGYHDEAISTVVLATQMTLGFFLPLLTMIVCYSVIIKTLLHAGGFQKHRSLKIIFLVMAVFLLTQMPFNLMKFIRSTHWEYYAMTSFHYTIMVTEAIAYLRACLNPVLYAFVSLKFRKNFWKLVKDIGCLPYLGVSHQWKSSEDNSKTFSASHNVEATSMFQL
APJ antag – antagonists of human APJ apelin receptor | P35414 | CHO-K1 APJ beta-arrestin complementation, luminescence | inhibition, % at 20 µM | 330,000 tested, 0.32% active;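 active means inhibition above about 40% at 20 µM, limit read from the data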;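 further: cells challenged with 10 nM apelin-13 agonist together with compound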
CCR6 antagonist – CCR6 (human) receptor antagonism; 340,000 tested, 0.49% active; CHO-K1 CCR6 PathHunter beta-arrestin, luminescence, CCL20-stimulated; AID 493098; inhibition, % at 20 µM; P51684;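 active means compounds whose inhibition of the agonist-driven luminescence signal at 20 µM reaches about 50%, limit read from the data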;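 further: cells stimulated with CCL20 at 14 nM final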
APJ agonist – APJ receptor agonism | activation, % at 20 µM | CHO-K1 APJ PathHunter beta-arrestin, luminescence; 0% DMSO wells, 100% apelin | AID 2520 | 330,000 tested, 0.11% active | P35414;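 active means activation more than six SD over the plate average, tested at 20 µM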
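Assay system: CHO-K1 APJ beta-arrestin complementation cell line / Compound: single test compound dose, 20 µM final, 1% DMSO / Times: overnight seeding, 90 min compound at 25 °C, 1 h detection / Technique: beta-gal luminescence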
Of the large screens only hits and unclear results are named; the others gave an inactive call. Most compounds without a hit are left out; they make up all but 1.5% or so of the library.

CCOc1cc(CN2CCCC(N3CCc4ccccc4C3)C2)ccc1O (stereo not drawn)	none
Cc1ccc2[nH]c(O)c(N=Nc3nc4ccccc4s3)c2c1	CXCR6 inh 41.7
O=[N+]([O-])c1ccc(-c2c(O)c3ccccc3c3nc4ccccc4nc23)cc1	CCR6 antagonist 76.1
O=C(O)c1cccc2c1C(=O)c1ccc(N3CCN(Cc4ccc5c(c4)OCO5)CC3)cc1S2(=O)=O	none (no result: APJ antag, CCR6 antagonist, APJ agonist)
Cc1cc(C(F)F)nn1CC(=O)NCc1ccco1	none
COc1ccc(/C=C2/SC(=S)N(NS(=O)(=O)c3ccccc3)C2=O)cc1	none
CSc1nc(Oc2ccc(F)cc2)c2ccccc2n1	none
O=C(NCCc1ccccc1)c1cccs1	none
Cc1nc([N+](=O)[O-])c(Br)n1Cc1ccc(Cl)c(Cl)c1	EBI2 antag 50 (no result: APJ antag, APJ agonist)
O=C1C=CC(=O)c2c(O)c(N3CCN(CCOCCO)CC3)c(Br)c(O)c21	CXCR6 inh 76, CCR6 antagonist 112 (no result: APJ antag, APJ agonist)
O=C(NC1CCCCCC1)c1ccc(N2CCCC2=O)cc1	none
COc1ccc(Cn2c(/C=C/c3ccccc3)nc3ccccc32)cc1	EBI2 antag 42
COc1cc(N=C2C(=O)N3c4c(cccc42)C(C)=CC3(C)C)cc(OC)c1	CCR6 antagonist 61
Clc1ccc(-c2cn3c(n2)-c2ccccc2C3)cc1Cl	EBI2 antag 57
CCCN(CCC)CCNS(=O)(=O)c1ccc2c(c1)oc(=O)n2C	CCR6 antagonist 119
C[N+](C)(CC#Cc1ccccc1)CC(=O)c1ccc(Cl)cc1	APJ antag 42
COc1cc(/C=C2/C(=O)NN(c3cccc(Cl)c3)C2=O)cc(OC)c1O	CCR6 antagonist 52.4
C/C(=N\NC(=S)Nc1ccc(F)cc1)c1ccc2c(c1)OCCO2	CCR6 antagonist 58
O=C(CCCN1C(=O)/C(=C/c2ccccc2Cl)SC1=S)NNC(=O)c1ccc(Cl)cc1	EBI2 antag 60
O=C(CCN1C(=O)/C(=C/c2ccccc2Cl)SC1=S)NNC(=O)c1cccnc1	none
O=C1C=CC(=O)c2c(O)c(N3CCN(CCO)CC3)c(Cl)c(O)c21	CXCR6 inh 66, CCR6 antagonist 102 (no result: APJ antag, APJ agonist)
O=C(Nc1cc(S(=O)(=O)Nc2ccccc2Cl)ccc1O)c1sc2cc(Cl)ccc2c1Cl	CCR6 antagonist 75
CC(=O)c1cc(-c2ccc(F)cc2)n(CC(=O)NCc2cccs2)c1C	none
O=C(NNc1ncc(C(F)(F)F)cc1Cl)c1ccc(Cl)c(Cl)c1	none
CN(C)c1c([N+](=O)[O-])cc(N2C(=O)C=CC2=O)cc1[N+](=O)[O-]	CXCR6 inh 75.1 (no result: APJ antag, CCR6 antagonist, APJ agonist)
CCOc1ccc(CCNC(=O)COC(=O)c2sccc2C)cc1OCC	none
O=C(N/N=C/c1cn(-c2ccccc2)nc1-c1cccs1)c1ccncc1	CCR6 antagonist 53
COc1cccc(-c2cc(C(=O)N3CCN(S(=O)(=O)c4ccccc4)CC3)[nH]n2)c1	none
CCOc1cc(N2CCOCC2)c(OCC)cc1NC(=O)C(NC(=O)c1c(F)cccc1F)C(C)C (stereo not drawn)	none (no result: APJ antag, APJ agonist)
Cc1ccc(NC(=O)c2ccccc2)cc1	none
COc1ccc(Cc2c(-c3ccc(C#N)cc3)nc3c4ccccc4ccn23)c(C)c1	none (no result: APJ antag, CCR6 antagonist, APJ agonist)
O=C(CN(Cc1ccc(Br)cc1)S(=O)(=O)c1ccccc1)NCc1cccnc1	none
CC1CN(C(=O)CN2C(=O)NC3(CCCCCCC3)C2=O)CC(C)O1 (stereo not drawn)	none
CCC(C)Sc1ccc(-c2nc3ccc(C)cn3c2NCc2ccccc2)cc1OC (stereo not drawn)	EBI2 antag 69.4
N#CC(C#N)=C1C=CC=CN1/C(=C\c1ccco1)C(=O)c1ccc(Br)cc1	EBI2 antag 77, CXCR6 inh 103, CCR6 antagonist 104 (no result: APJ antag, APJ agonist)
CCOC(=O)Nc1ccc(Oc2ccccc2)cc1	none
O=c1c2oc3ccccc3c2ncn1Cc1ccccc1Cl	none
CNC(=S)N/N=C1\C(=O)c2cccc3cccc1c23	CCR6 antagonist 52
O=[N+]([O-])c1cc(Cc2ccccc2)cc(C=Nc2ccc(N3CCOCC3)cc2)c1O	CXCR6 inh 42.7, CCR6 antagonist 54.7 (no result: APJ antag, APJ agonist)
CC(C)NC(=S)N/N=C1\CCCCc2ccccc21	none
C#CCOCCOCCOCCNc1nc(N2CCN(C(=O)CCCCCCCCCCNC(=O)[C@H]([C@@H](C)CC)n3cc(CCCCN=C(N)N)nn3)CC2)nc(N2CCN(C(=O)CCCCCCCCCCNC(=O)[C@H](CCCCN)n3cc(C[C@@H](C)CC)nn3)CC2)n1	APJ agonist 59 (no result: EBI2 antag, CXCR6 inh, CCR6 antagonist)
c1ccc2nc(NN=C3CCCCC3)ccc2c1	CXCR6 inh 35.4, CCR6 antagonist 77.6 (no result: APJ antag, APJ agonist)
Cc1cccc(C)c1NC(=O)C(CCc1ccccc1)N1CCC(c2ccccc2)CC1 (stereo not drawn)	none (no result: CXCR6 inh, APJ antag, CCR6 antagonist, APJ agonist)
CC1=NN(C(=O)Cc2ccccc2)C(O)(c2ccccc2)C1 (stereo not drawn)	none
Cc1ccc(N(C(C)C(=O)Nc2c(C)n(C)n(-c3ccccc3)c2=O)S(C)(=O)=O)cc1C (stereo not drawn)	none
Cc1ccccc1N1C(=O)c2sc3nc4c(c(=O)n3c2C1=O)CCC4	none
COc1ccc(OC)c2sc(N(CCCN(C)C)C(=O)CCS(=O)(=O)c3ccccc3)nc12	EBI2 antag 54, CXCR6 inh 62, CCR6 antagonist 70
CC(C)CN(C(=O)COC(=O)CCC(=O)c1ccc(F)cc1)c1c(N)n(Cc2ccccc2)c(=O)[nH]c1=O	none
CC(C)CNC(=O)c1ccc(C2SCC(=O)N2Cc2ccccc2)cc1 (stereo not drawn)	none
COc1cc(SC)ccc1C(=O)Nc1ccc2c(c1)OCO2	none (no result: APJ antag, APJ agonist)
O=C(NCc1cccnc1)/C(=C\c1ccc(-c2ccc(Br)cc2)o1)S(=O)(=O)c1ccccc1	EBI2 antag 61.7
CC(=O)/C=C1/C(=O)Nc2ccccc21	APJ antag 91.5, CCR6 antagonist 76.0
O=C(Nc1ccccc1C(F)(F)F)NC1CCCCCCC1	none
CS(=O)(=O)c1ccc(C(=O)OCC(=O)NC23CC4CC(CC(C4)C2)C3)cc1[N+](=O)[O-]	EBI2 antag 65
Cc1nn(-c2ccccc2)c(Cl)c1CN(C(=O)CCl)c1cccc2ccccc12	EBI2 antag 60
CCCCCOc1ccc(/C=c2\sc3nc(=O)c(-c4ccccc4)nn3c2=O)cc1OC	none
Cc1ccc(S(=O)(=O)N2CCOCC2)cc1C(=O)OCC(=O)Nc1ccc2c(c1)OCO2	none
O=C1NC(=O)c2cc(NC(=O)C3CCCCC3)ccc21	none
CCCCn1c(N)c(C(=S)NC(=O)CC(C)C)c(=O)n(C)c1=O	CXCR6 inh 47.7 (no result: APJ antag, CCR6 antagonist, APJ agonist)
CC(=NNC(=S)N1CCCCCC1)c1cccc2cccnc12	CCR6 antagonist 90.6 (no result: APJ antag, APJ agonist)
CCOC(=O)c1[nH]c(C)c(C(=O)OCCN2C(=O)c3ccccc3C2=O)c1C	none
COc1ccc(CC(=O)N2CCN(c3ccccn3)CC2)cc1	none
Oc1[nH]c2ccccc2c1N=Nc1nc2ccccc2s1	CCR6 antagonist 58.3
O=C1c2sc3nc4ccccc4n3c2C(=O)N1c1ccccc1Cl	CXCR6 inh 38
COc1ccccc1NC(=O)CSc1nc(SC)ns1	none
CC1CCN(Cc2c(C(=O)N/N=C/c3cc(Cl)ccc3O)nnn2-c2nonc2N)CC1	CCR6 antagonist 50
